Screening data (PubChem)
Compounds with a hit are over-represented: about 1.2% of the library has one in this group of screens.
RAD54 branch: inhibitors of human RAD54 branch migration; inhibition, % at 10.4 µM; Q92698; RAD54 Holliday junction branch migration, FAM/BHQ fluorescence; AID 602329; hit rate 0.14% among 360,000;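 active means mean normalized replicate activity at least 40 and at least half of replicates scoring 40 or more; inconclusive means only one of the two criteria met; inactive means mean below 40 and under half of replicates reaching 40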;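 further: 0% = median of neutral control wells and 100% = median of positive control wells; inhibitors cause a drop in the FAM fluorescence signal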
Glyco luc inh: N-linked glycosylation inhibition. D54 ERlucT glycosylation luciferase reporter, 24 h; percent of 100 nM tunicamycin response. AID 588692. hit rate 0.23% among 360,000. reporter increase, % at 12.5 µM;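 active means mean luciferase reporter signal, scaled so untreated is 0 and the glycosylation-blocking control 100, at or above a set limit in every replicate; inconclusive means mean reaches the limit but not every replicate does; inactive means mean below the limit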;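 further: luciferase carries N-glycosylation sites so blocking glycosylation raises the light; 0% = median of neutral control wells and 100% = median of 100 nM tunicamycin wells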
RAD52 anneal inh: inhibitors of human RAD52 DNA annealing. P43351. recombinant RAD52 DNA annealing, FRET fluorescence. inhibition, % at 18.7 µM. hit rate 0.46% among 360,000;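 active means every replicate showing at least 50% inhibition; inconclusive means mean inhibition at least 50% but not in every replicate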
FN deposit inh: fibronectin deposition inhibition | AH1F fibroblasts, Alexa488-fibronectin deposition fluorescence, overnight | inhibition, % at 12.6 µM | AID 743247 | hit rate 0.086% among 350,000;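 active means mean inhibition across replicates of 30% or more, regardless of how many single replicates reach that level; inconclusive means mean under 30% yet at least half of replicates reach 30%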;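 further: positive control wells lacked labelled fibronectin entirely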
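Material: AH1F fibroblasts assembling fluorescent fibronectin matrix; amount: 10000 AH1F cells/well; medium: DMEM, 2% serum; reagent: Alexa488-fibronectin, 24 nM final in well; dosing: single compound dose, delivered by pin transfer; incubation: 1 h adhesion, overnight exposure; detection: fluorescence after three HBSS washes, excitation 485 nm, emission 525 nm; measure: fibronectin deposition inhibition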
AF4-AF9 inh: blocks AF4 peptide binding to human AF9; AlphaScreen, biotin-AF4 peptide binding to FLAG-AF9; inhibition, % at 10 µM; AID 651704; P42568; hit rate 0.47% among 350,000;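 active means every replicate reaching a set inhibition limit, whatever the replicate mean, cut at about 25% in these data; inconclusive means mean inhibition reaches that limit but some replicates miss it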;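 further: 0% = plate neutral control median and 100% = total signal loss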
NSD2 inh: NSD2 (human) methyltransferase inhibition | O96028 | hit rate 0.54% among 310,000 | inhibition, % at 12.5 µM | NSD2 peptide methylation, AlphaScreen, 120 min; in the data active means inhibition above about 50%
Target sequence (O96028 whole entry, looked up): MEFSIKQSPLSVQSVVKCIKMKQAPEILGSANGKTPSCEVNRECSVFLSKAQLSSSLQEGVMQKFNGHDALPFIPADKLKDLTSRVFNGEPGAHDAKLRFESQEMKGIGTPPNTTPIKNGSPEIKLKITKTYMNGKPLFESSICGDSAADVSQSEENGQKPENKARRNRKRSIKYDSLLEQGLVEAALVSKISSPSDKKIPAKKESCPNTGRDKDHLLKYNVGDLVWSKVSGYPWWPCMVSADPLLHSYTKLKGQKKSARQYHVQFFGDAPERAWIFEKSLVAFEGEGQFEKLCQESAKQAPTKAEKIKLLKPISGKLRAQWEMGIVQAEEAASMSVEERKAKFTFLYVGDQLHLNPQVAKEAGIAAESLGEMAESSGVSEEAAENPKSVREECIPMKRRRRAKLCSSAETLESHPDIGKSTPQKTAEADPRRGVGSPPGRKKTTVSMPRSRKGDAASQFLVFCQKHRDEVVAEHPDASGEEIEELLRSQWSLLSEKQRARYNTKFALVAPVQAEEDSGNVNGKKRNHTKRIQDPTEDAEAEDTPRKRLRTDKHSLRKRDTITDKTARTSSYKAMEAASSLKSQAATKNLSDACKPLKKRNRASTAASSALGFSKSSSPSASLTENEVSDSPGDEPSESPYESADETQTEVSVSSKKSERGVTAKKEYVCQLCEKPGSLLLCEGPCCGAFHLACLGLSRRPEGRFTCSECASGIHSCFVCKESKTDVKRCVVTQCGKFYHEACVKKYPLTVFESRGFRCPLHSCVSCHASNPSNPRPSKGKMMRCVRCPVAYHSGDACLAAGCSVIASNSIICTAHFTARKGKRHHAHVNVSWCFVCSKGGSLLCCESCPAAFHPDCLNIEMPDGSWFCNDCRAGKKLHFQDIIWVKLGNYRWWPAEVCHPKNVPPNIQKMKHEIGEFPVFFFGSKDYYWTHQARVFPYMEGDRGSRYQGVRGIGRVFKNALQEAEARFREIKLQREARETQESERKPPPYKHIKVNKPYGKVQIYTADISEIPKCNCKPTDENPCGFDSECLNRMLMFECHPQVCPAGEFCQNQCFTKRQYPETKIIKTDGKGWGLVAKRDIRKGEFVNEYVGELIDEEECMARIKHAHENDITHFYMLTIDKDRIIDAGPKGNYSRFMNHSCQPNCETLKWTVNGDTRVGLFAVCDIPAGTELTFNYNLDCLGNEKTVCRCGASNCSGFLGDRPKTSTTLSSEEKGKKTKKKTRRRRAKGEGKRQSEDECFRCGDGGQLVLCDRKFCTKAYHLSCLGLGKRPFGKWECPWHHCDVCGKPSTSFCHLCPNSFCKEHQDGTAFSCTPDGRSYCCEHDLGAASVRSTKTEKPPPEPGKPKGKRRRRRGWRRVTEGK
Alpha artifact: interferes with AlphaScreen signal, flagging NSD2 false positives; AC35, µM (series often up to 10 µM), for the others: top-dose activity change, negative = signal loss; shares compounds with NSD2 inh; AlphaScreen artifact counterscreen, preloaded methylated H4 peptide; hit rate 9.4% among 1,500; call rule not given here
* hit, by the source's call; ? = inconclusive; . = no result given.

SMILES | RAD54 branch | Glyco luc inh | RAD52 anneal inh | FN deposit inh | AF4-AF9 inh | NSD2 inh | Alpha artifact
C[C@H](CO)N1C[C@H](C)[C@H](CN(C)Cc2ccccc2)Oc2ccc(N(C)C)cc2C1=O | -16.0 | . | 4.7 | . | -1.4 | . | .
CC1(C)Cc2cccc(OCC(=O)O)c2O1 | -0.2 | 2.3 | . | . | . | 53.7* | -0.5%
Cc1noc(C)c1S(=O)(=O)Nc1ccc2c(c1)C(=O)N([C@@H](C)CO)C[C@@H](C)[C@@H](CN(C)C(=O)NC(C)C)O2 | -7.2 | . | -10.8 | -0.7 | -4.4 | . | .
CC(C)CC(=O)N1CCC(O)(CS(=O)(=O)Cc2ccccc2Cl)CC1 | 2.0 | 3.2 | . | 1.4 | . | 102.7* | -0.1%
O=C(c1ccccc1OCc1ccccc1Br)N1CCN(c2ncccn2)CC1 | 3.8 | -6.2 | . | 0.8 | . | 99.1* | -4.7%
Cc1ccc(S(=O)(=O)/N=C2/NC(=O)/C(=C\c3cc(Br)cc(Br)c3O)S2)cc1 | -189.0 | 2.9 | . | . | . | 109.3* | -3.6%
COc1ccccc1OCC(=O)Nc1ccccc1C(=O)N1CCCC1 | -4.8 | 0.5 | -8.0 | 1.9 | 1.5 | 80.0* | -2.8%
C[C@H]1CN([C@@H](C)CO)C(=O)c2cc(NC(=O)c3ccncc3)ccc2O[C@@H]1CN(C)Cc1ccc(C(=O)O)cc1 | -1.1 | . | 9.7 | . | -1.6 | . | .
O=C(C[C@@H]1C[C@@H]2c3cc(NC(=O)c4cccnc4)ccc3O[C@@H]2[C@H](CO)O1)NC1CCCC1 | . | . | -2.3 | 0.0 | -2.1 | . | .
Cc1cccc(C(=O)Nc2cccc(-c3cnc4ccccc4n3)c2)c1 | 3.5 | 1.2 | . | -6.8 | . | 56.9* | -2.3%
CC(=O)N(C)C[C@@H]1Oc2ncc(C#Cc3cccnc3)cc2C(=O)N([C@@H](C)CO)C[C@@H]1C | . | . | -0.7 | -6.5 | -4.3 | . | .
CC(=O)c1ccc(N2CCN(C(=O)[C@H](C)NC(=O)c3ccccc3Cl)CC2)cc1 | 1.0 | -2.8 | -4.6 | -0.3 | 0.5 | 64.6* | -1.8%
C[C@@H]1CN([C@@H](C)CO)S(=O)(=O)c2ccc(C3=CCCC3)cc2O[C@@H]1CN(C)S(=O)(=O)c1cn(C)cn1 | -3.5 | . | 6.1 | -3.7 | 1.0 | . | .
Cc1cc(OCCn2nc(C(=O)O)c3ccccc3c2=O)ccc1C(C)C | 2.0 | 4.8 | -19.7 | 1.6 | -0.5 | 90.5* | -2.7%
Cc1noc(C)c1S(=O)(=O)N(C)C[C@@H]1OCCCC[C@@H](C)Oc2ccc(NC(=O)NC(C)C)cc2C(=O)N([C@@H](C)CO)C[C@H]1C | -0.7 | . | 10.5 | 1.3 | -0.6 | . | .
Oc1ccccc1N=N/C(=N/Nc1ccccc1O)c1ccccc1 | -3.2 | 0.7 | -17.8 | -4.6 | -3.5 | . | .
C/C=C/c1ccc([C@H]2[C@H](CO)N(C(=O)CC)[C@H]2CNC(=O)CC2CC2)cc1 | -6.7 | . | . | -8.3 | . | . | .
C[C@H](CO)N1C[C@H](C)[C@H](CN(C)C(=O)C2CCC2)Oc2ncc(-c3ccccc3F)cc2C1=O | 1.1 | . | 19.4 | . | -1.2 | . | .
CC(=O)Oc1cccc2c1C(=O)C1CC=CC(OC(C)=O)C1C2=O (centres undefined) | . | 12.0 | -32.0 | 5.5 | 7.0 | 69.5* | 8µM*
CCOc1ccccc1N1CCN(C/C=C/c2ccc(N(C)C)cc2)CC1 | 8.7 | -0.7 | . | . | . | 68.9* | 9.17µM*
C[C@H]1CN([C@@H](C)CO)C(=O)Cc2cc(NC(=O)Nc3ccc4c(c3)OCO4)ccc2O[C@@H]1CN(C)C(=O)NC1CCCCC1 | 4.7 | . | 3.3 | . | 0.9 | . | .
COc1cccc(CN(C)C(=O)c2cc(COc3c(F)cccc3F)on2)c1 | -2.1 | -0.5 | -14.3 | 0.8 | -1.8 | 99.1* | 3.2%
CCOC(=O)c1cccc(P(C)(C)=O)c1 | 13.7 | 2.4 | 14.6 | -1.7 | -2.6 | 78.6* | 2.4%
N=C1C(c2nc(-c3ccc(F)cc3)cs2)=C(O)CN1Cc1ccc(Cl)cc1 | -4.8 | 2.6 | . | . | . | 127.7* | 0.2%
C/C(CC(=O)Nc1ccc2ccccc2c1)=N\NC(=O)c1ccc(O)c(O)c1 | 0.7 | -0.3 | -25.6 | 2.9 | 19.9 | 111.5* | -13.9%
SMILES | RAD54 branch | Glyco luc inh | RAD52 anneal inh | FN deposit inh | AF4-AF9 inh | NSD2 inh | Alpha artifact
Cc1cc(C)nc(NS(=O)(=O)c2ccc(-n3cccc3)cc2)n1 | -15.1 | -0.8 | . | -2.4 | . | 72.7* | -1.1%
CCc1ccc(S(=O)(=O)/N=C2\C=C(Nc3cccc(C(=O)O)c3)C(=O)c3ccccc32)cc1 | 3.3 | 5.7 | -0.6 | 2.7 | 9.5 | 132.3* | 9.25µM*
CCCCn1c(NC(=O)c2ccc(Br)o2)c(S(=O)(=O)c2ccccc2)c2nc3ccccc3nc21 | 1.5 | 0.3 | . | . | . | 103.7* | 1.0%
O=Nc1ccc(O)c2ncccc12 | . | 8.6 | 20.1 | 3.1 | -1.3 | 64.2* | 1.4%
Cc1cc(Cl)c(OCCN2C(=O)NC(C)(C)C2=O)c(Br)c1 | 3.1 | 1.3 | . | 5.1 | . | 70.6* | 0.4%
COc1ccc(C=C(c2nc3ccccc3s2)c2nc3ccccc3s2)cc1O | -1.1 | 29.0* | . | -1.9 | . | 58.6* | -10.0%
O=C(Oc1c(CN2CCOCC2)cc(Cl)c2cccnc12)c1ccccc1 | . | -7.8 | -12.0 | . | 3.1 | -0.3 | .
Cc1cccc(-c2nnc(SCC(=O)c3ccc(O)cc3O)n2C)c1 | . | 1.5 | -8.1 | 4.1 | 0.5 | 96.4* | -6.4%
C[C@H](CO)N1C[C@H](C)[C@@H](CN(C)C(=O)c2ccncc2)Oc2ncc(C#CC3CCCC3)cc2C1=O | . | . | . | 1.1 | . | . | .
CC(C)NC(=O)N(C)C[C@@H]1Oc2ncc(-c3ccccc3F)cc2C(=O)N([C@@H](C)CO)C[C@H]1C | 0.0 | . | 3.8 | . | -5.9 | . | .
O=C1C=CC(=O)N1c1ccccn1 | 4.7 | -0.3 | -17.7 | . | 0.7 | -1.7 | .
Cc1ccc2c(c1)N(C)/C(=C/c1cccc[n+]1C)S2 | 34.0 | 24.9 | 35.8 | -13.1 | 2.1 | . | .
COCC(=O)Nc1ccc2c(c1)C(=O)N(C)C[C@H](OC)[C@H](C)CN(Cc1ccccc1OC)[C@@H](C)CO2 | -6.9 | . | -2.7 | 10.4 | 4.2 | . | .
CC(CS(=O)(=O)c1ccc2c(c1)NC(=O)CS2)C(=O)NCc1ccccc1Cl (centres undefined) | -8.7 | -3.2 | -41.7 | -10.3 | -13.9 | 54.6* | -3.6%
COc1ccccc1OCCOc1ccc(/C=C2\C(=N)N3N=C(S(C)(=O)=O)SC3=NC2=O)cc1 | -12.9 | -1.1 | -28.4 | 1.7 | -11.6 | 71.1* | -7.4%
CCOC(=O)C1=C(C)N(C)C(=S)NC1c1ccccc1Cl (centres undefined) | 3.3 | -0.5 | . | . | . | 96.0* | 1.1%
CC(C)NC(=O)NCC[C@H]1CC[C@@H](NC(=O)Nc2ccccc2)[C@H](CO)O1 | 1.8 | . | -0.2 | -6.7 | 7.5 | . | .
COc1ccc(C(CCN2CCN(c3ccccc3)CC2)c2c(O)cc(OC)cc2OC)cc1 (centres undefined) | -10.0 | -1.6 | . | 1.2 | . | . | .
O=C1CSc2ccc(S(=O)(=O)NCc3ccccc3Cl)cc2N1 | -4.4 | 1.6 | -10.3 | -1.5 | -0.8 | 1.2 | .
